HSF-1 act – increases HSF-1 driven luciferase reporter signal; NIH3T3-HGL HSF-1 luciferase reporter, MG132, 8 h; 100% = twice DMSO control signal; activation, % at 9 µM; 300,000 compounds, 1.7% hits; AID 504408;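 active means mean replicate activation of at least 50% with a set share of replicates each reaching 50%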
L major viab – inhibitors of Leishmania major promastigote growth. 200,000 compounds, 9% hits. AID 1063. inhibition, % at 10 µM. Leishmania major promastigotes, resazurin fluorescence viability; in the data active means inhibition above about 50%;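 further: promastigotes grown with compound for 44 hours at 28 °C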
Hsp70 activator – Hsp70 transcriptional activation, primary screen. HeLa Hsp70 promoter luciferase reporter, luminescence; scaled: vehicle 0, proteasome-inhibitor control 100%. activation, % at 10 µM. 200,000 compounds, 0.04% hits;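 active means activation above the mean across all tested compounds plus 3 SD, cutoff set per campaign, cut at about 5.5% in these data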
HSF1 inh – HSF1 inhibition. NIH3T3-HGL HSE-luciferase, MG132-induced, luminescence 8 h; hits give low values. activity change, negative = inhibition, % at 7.5 µM (by protocol). 300,000 compounds, 0.77% hits. AID 2098;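 active means more than half of replicate wells show activity change below -50%, luminescence cut by over half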;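 further: luciferase reports HSF-1 transcriptional activity via heat shock element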
T cruzi repl – blocks replication of Trypanosoma cruzi | T. cruzi beta-gal in NIH3T3, luminescence, 90 h | inhibition, % (test concentration not listed) | 300,000 compounds, 1.4% hits;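 active means mean inhibition across valid replicates above about 55%, limit read from the data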;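 further: signal also drops with host cell toxicity which is not excluded here; higher percent means less beta-gal luminescence so fewer parasites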
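System: mouse NIH/3T3 fibroblasts infected with β-gal-expressing T. cruzi Tulahuen C4 / Input: NIH/3T3 cells, 5,000 per well / Buffer or medium: Low-serum DMEM with 2% FBS / Probe or stimulus: 5000 reporter trypomastigotes per well / Schedule: ≥90 h infection period, 3 h prior cell attachment / Measured by: GalScreen luminescence, 60 min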
Numbers stand for hits; – = inactive; · = no result shown. The sample as a whole holds a higher share of hits than the screen did.

SMILES	HSF-1 act	L major viab	Hsp70 activator	HSF1 inh	T cruzi repl
Cc1c(-n2c(SCC(N)=O)nc3ccccc3c2=O)c(=O)n(-c2ccccc2)n1C	–	–	–	–	–
Cn1cccc1C(=O)C(=O)Nc1ccc(F)c(F)c1	63	–	–	–	–
O=C(CCNc1ccc(Br)cc1)c1cccc([N+](=O)[O-])c1	65.6	88.4	–	–	–
COc1cc(CNc2ccc(C(=O)O)cc2)cc(Br)c1OCC(=O)NC(C)(C)C	–	–	–	–	–
Cn1nc([N+](=O)[O-])nc1Sc1cccc2cccnc12	–	–	–	–	65.1
COc1ccc2cc(C(=O)C3CCCN(Cc4cnc(N5CCOCC5)s4)C3)ccc2c1 (centres undefined)	–	–	–	–	–
Cc1ccc(NC(=S)N2CCCC(c3nc4ccccc4[nH]3)C2)cc1 (centres undefined)	–	88.7	–	–	–
Cc1c(Cl)c([N+](=O)[O-])nn1CCCC(=O)Nc1sc2c(c1C#N)CCC2	·	–	–	·	–
CCOc1ccccc1N(C(=O)c1snc(C(N)=O)c1N)C(C(=O)NC1CCCC1)c1ccco1 (centres undefined)	–	76	–	–	–
CCOc1ccc(C(c2c(NC(=O)c3ccccc3)sc(C)c2C)N2CCN(CCO)CC2)cc1 (centres undefined)	–	–	–	–	–
C=CC[n+]1c(-c2ccc(Cl)cc2Cl)csc1Nc1c(C)n(C)n(-c2ccccc2)c1=O	–	–	–	–	–
COc1ccc(SCCc2ccncc2)cc1	–	–	–	–	70
O=C(COC(=O)C1CC1)Nc1ccc(Oc2ccccc2)cc1	–	–	–	–	–
O=C(Nc1ccnn1C1CCN(C(=O)c2cnsn2)CC1)c1cccc(F)c1	–	·	·	–	–
O=C(CCl)Nc1ccccc1C(=O)c1ccccc1	–	–	–	-95.1	–
CN1CCN(Cc2cc(Cl)c3cccnc3c2OC(=O)c2cccs2)CC1	–	–	–	–	–
COc1cc(NC(=O)c2cc3ccccc3cc2OC)ccc1NC(=O)c1cccs1	–	·	·	-58	–
COc1ccc(OC)c(S(=O)(=O)N2CCC(C(=O)Nc3cc(C)ccc3C)CC2)c1	–	–	–	–	–
CCC1CCc2sc(C(=O)NC3CCN(Cc4ccccc4)CC3)cc2C1 (centres undefined)	–	·	·	–	60.2
Cc1ccc2c(c1)cc(CN(Cc1cccnc1)C(=O)c1ccccc1)c1nnnn12	–	–	–	–	–
OC(COC(c1ccccc1)c1ccccc1)CN1CCN(c2ccccn2)CC1 (centres undefined)	–	–	–	–	–
O=C(NCc1nc2ccccc2[nH]1)C1=C[C@@H](c2csc3ccccc23)C[C@@H](OCc2ccc(CO)cc2)O1	–	95.5	–	–	–
CCc1cc[n+](C2=C([O-])c3ccccc3C(=O)/C2=N\S(=O)(=O)c2cccs2)cc1	–	99	–	–	–
CCCc1nn2c(=O)cc(CSCC(=O)Nc3ccc(OC)cc3)nc2s1	–	·	·	–	–
O=C(CN(Cc1ccccc1)S(=O)(=O)c1ccc(F)cc1)NCc1ccccn1	–	·	·	–	–
SMILES	HSF-1 act	L major viab	Hsp70 activator	HSF1 inh	T cruzi repl
COc1ccc(Cl)cc1NC(=O)NC1CCCCC1	–	99.8	–	–	–
CN(C(=O)c1ccc(OC2CCN(CCc3ccccc3)CC2)cc1)C1CCCCC1	–	91	–	–	–
Cc1ccc(S(=O)(=O)Nc2cccc(-c3ccc(N4CCCCCC4)nn3)c2)cc1	–	·	·	–	–
Cc1ccc(C(=O)N(Cc2cccnc2)Cc2cc3cc(C)ccc3n3nnnc23)cc1	–	96.1	–	–	66.7
O=C1S/C(=C/c2ccc(N3CCOCC3)o2)C(=O)N1Cc1c(F)cccc1Cl	102	85	–	–	–
NCCCNc1nc(N)c([N+](=O)[O-])c(NC2CCCCC2)n1	–	·	·	–	–
O=C(CN1CCCCCC1)Nc1ccc(Oc2ccccc2)cc1	–	62	–	–	–
COc1cc(/C=C2\C(C)=C(C#N)c3nc(N)c(C#N)c(C)c32)ccc1OCC(=O)O	–	·	·	–	–
O=C(OCn1ncc(Cl)c(Cl)c1=O)c1cccc(C(F)(F)F)c1	–	59	–	–	–
COc1ccc(C(=O)Nc2c3c(nn2-c2ccc(Cl)cc2)CS(=O)(=O)C3)cc1	–	·	·	–	–
Cc1ccc(N(C(=O)CNC(=O)c2ccco2)C(C(=O)NC2CCCC2)c2ccncc2)cc1F (centres undefined)	–	·	·	–	–

Assay outcomes as filed in PubChem BioAssay.
